Measured values as given in ChEMBL document CHEMBL1133075, “Synthesis and characterization of a novel class of protein tyrosine phosphatase inhibitors” (Bioorg Med Chem Lett, 2000).

Tests used:
[1] = target: T1, Tyrosine-protein phosphatase non-receptor type 1 (Homo sapiens, UniProt P18031); experiment: Compound was evaluated for the inhibition constant against Protein-tyrosine phosphatase (PTP1B )
T1 sequence (P18031 whole entry): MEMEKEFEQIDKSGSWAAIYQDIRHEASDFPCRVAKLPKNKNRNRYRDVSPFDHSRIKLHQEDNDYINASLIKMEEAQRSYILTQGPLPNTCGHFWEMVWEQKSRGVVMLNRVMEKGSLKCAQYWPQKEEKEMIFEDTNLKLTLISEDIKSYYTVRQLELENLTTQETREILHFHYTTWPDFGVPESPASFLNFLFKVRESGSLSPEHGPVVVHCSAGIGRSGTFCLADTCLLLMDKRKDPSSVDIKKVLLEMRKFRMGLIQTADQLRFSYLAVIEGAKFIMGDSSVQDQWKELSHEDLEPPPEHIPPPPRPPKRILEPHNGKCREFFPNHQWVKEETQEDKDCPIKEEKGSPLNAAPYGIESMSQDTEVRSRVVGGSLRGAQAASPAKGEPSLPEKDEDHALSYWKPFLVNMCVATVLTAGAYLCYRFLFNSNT
Procedure, shortened: (§1)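 pNPP hydrolysis in pH 7.0 buffer of 50 mM 3,3-dimethylglutarate, 1 mM EDTA, ionic strength 0.15 M with NaCl. Reaction started with enzyme and stopped after 2–3 min with 1 N NaOH. Nonenzymatic substrate hydrolysis subtracted via an enzyme-free control. Initial rates taken at eight pNPP levels (0.2–5 Km) at each of three fixed inhibitor concentrations to obtain the inhibition constant.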

[2] = target: Dual specificity protein phosphatase 3 (Homo sapiens, UniProt P51452); experiment: Compound was evaluated for the inhibition constant against dual specificity phosphatase VHR; procedure, shortened: as §1
Chain of Dual specificity protein phosphatase 3 (P51452 whole entry): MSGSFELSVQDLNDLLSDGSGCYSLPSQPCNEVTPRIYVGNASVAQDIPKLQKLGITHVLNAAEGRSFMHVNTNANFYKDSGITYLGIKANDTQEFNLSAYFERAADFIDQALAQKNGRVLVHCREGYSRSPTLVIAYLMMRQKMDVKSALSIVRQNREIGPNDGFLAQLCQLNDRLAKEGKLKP

| Ki [1] [mM] | Ki [2] [mM] | SMILES |
| --- | --- | --- |
| 1.1 | 2.6 | O=C(O)Cc1ccc(OCP(=O)(O)O)cc1 |
| 0.41 | 0.57 | O=P(O)(O)COc1cccc2c1ccc1ccccc12 |
| 0.047 | 1.3 | O=P(O)(O)COc1ccc(Cc2ccc(O)cc2)cc1 |
| 1.3 | 4.8 | O=P(O)(O)COc1cccc2ccccc12 |
| 1.3 | 5.7 | O=P(O)(O)COc1ccc2ccccc2c1 |

| SMILES | Ki [1] [mM] | Ki [2] [mM] |
| --- | --- | --- |
| O=P(O)(O)COc1ccccc1 [PHENOXYMETHYLPHOSPHONATE] | 3.3 | 26 |
